Consider 29 compounds from ChEMBL document CHEMBL4428087, “Synthesis and antitumor activity evaluation of quinazoline derivatives bearing piperazine-1-carbodithioate moiety at C4-position” (Bioorg Med Chem Lett, 2016).

Structures are written as SMILES. pIC50: −log10 of the molar value.

Experiment [1] concerns A549. As to the kind of experiment: Antiproliferative activity against human A549 cells after 72 hrs by MTS assay. The format is functional, cell-based. Particulars: A549, 72 h. The essentials:
(§1)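 Cells were exposed to compound for 72 h. A first screen at 50 μM called a compound active at ≥50% inhibition versus vehicle-treated cells. Active compounds were then tested at various concentrations, and IC50 (concentration giving 50% proliferation inhibition) was derived. Values are mean ± SD from triplicate determinations in three independent experiments.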

For experiment [2], the system named is MCF7. As to the kind of experiment: Antiproliferative activity against human MCF7 cells after 72 hrs by MTS assay. The format is functional, cell-based. Conditions: MCF7, 72 h. The essentials:
as §1

Experiment [3] relates to HCT-116. As to the kind of experiment: Antiproliferative activity against human HCT116 cells after 72 hrs by MTS assay. It counts as functional, cell-based. Particulars: HCT-116, 72 h. The gist of the method: as §1
In experiment [4] the test system is HCT-116. Put plainly: Cell cycle arrest in human HCT116 cells assessed as accumulation at G0/G1 phase at IC50 after 24 hrs by propidium iodide staining based flow cytometry (reference value: 34.93 %). It counts as functional.
The subject of experiment [5] is HCT-116. As to the kind of experiment: Cell cycle arrest in human HCT116 cells assessed as accumulation at S phase at IC50 after 24 hrs by propidium iodide staining based flow cytometry (reference value: 46.36 %). It counts as functional.
In experiment [6] the test system is HCT-116. As to the kind of experiment: Cell cycle arrest in human HCT116 cells assessed as accumulation at G2/M phase at IC50 after 24 hrs by propidium iodide staining based flow cytometry (reference value: 16.91 %). It counts as functional.
Experiment [7] concerns HCT-116. As to the kind of experiment: Cell cycle arrest in human HCT116 cells assessed as accumulation at G0/G1 phase after 24 hrs by propidium iodide staining based flow cytometry. The format is functional. The essentials: (§2)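 HCT-116 cells were treated for 24 h at multiples of IC50 (1×, 1.25× or 1.5×) or at 0.1 µM, with a DMSO control. Cells were harvested, fixed in 70% ice-cold ethanol and stained with propidium iodide. DNA content was read by flow cytometry, and the percentages of cells in G0/G1, S and G2/M were calculated. Three independent experiments were run.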

The test system of experiment [8] is HCT-116. Put plainly: Cell cycle arrest in human HCT116 cells assessed as accumulation at G0/G1 phase at 1.25 times IC50 after 24 hrs by propidium iodide staining based flow cytometry (reference value: 34.93 %). It counts as functional. The essentials:
as §2

Experiment [9] deals with HCT-116. Put plainly: Cell cycle arrest in human HCT116 cells assessed as accumulation at G0/G1 phase at 1.5 times IC50 after 24 hrs by propidium iodide staining based flow cytometry (reference value: 34.93 %). It counts as functional. The essentials:
as §2

The subject of experiment [10] is HCT-116. Put plainly: Cell cycle arrest in human HCT116 cells assessed as accumulation at S phase at 1.25 times IC50 after 24 hrs by propidium iodide staining based flow cytometry (reference value: 46.36 %). The format is functional. The gist of the method:
as §2

Experiment [11] relates to HCT-116. Put plainly: Cell cycle arrest in human HCT116 cells assessed as accumulation at S phase at 1.5 times IC50 after 24 hrs by propidium iodide staining based flow cytometry (reference value: 46.36 %). It counts as functional. The gist of the method:
as §2

Experiment [12] has as its system HCT-116. As to the kind of experiment: Cell cycle arrest in human HCT116 cells assessed as accumulation at G2/M phase at 1.25 times IC50 after 24 hrs by propidium iodide staining based flow cytometry (reference value: 16.91 %). It counts as functional. The essentials:
as §2

The subject of experiment [13] is HCT-116. Put plainly: Cell cycle arrest in human HCT116 cells assessed as accumulation at G2/M phase at 1.5 times IC50 after 24 hrs by propidium iodide staining based flow cytometry (reference value: 16.91 %). It counts as functional. The essentials: as §2
Experiment [14] concerns HCT-116. Put plainly: Cell cycle arrest in human HCT116 cells assessed as accumulation at sub-G1 phase after 24 hrs by propidium iodide staining based flow cytometry. It counts as functional. The gist of the method:
as §2

Experiment [15] relates to HCT-116. As to the kind of experiment: Cell cycle arrest in human HCT116 cells assessed as accumulation at G0/G1 phase at 0.1 uM after 24 hrs by propidium iodide staining based flow cytometry (reference value: 34.93 %). The format is functional. The essentials: as §2
Experiment [16] relates to HCT-116. As to the kind of experiment: Cell cycle arrest in human HCT116 cells assessed as accumulation at S phase at 0.1 uM after 24 hrs by propidium iodide staining based flow cytometry (reference value: 46.36 %). The format is functional. The gist of the method:
as §2

Experiment [17] concerns HCT-116. As to the kind of experiment: Cell cycle arrest in human HCT116 cells assessed as accumulation at G2/M phase at 0.1 uM after 24 hrs by propidium iodide staining based flow cytometry (reference value: 16.91 %). It counts as functional. The essentials: as §2

In the case of `COc1cccc(CSC(=S)N2CCN(c3ncnc4cc(OCCCN5CCCCC5)c(OC)cc34)CC2)c1`, the pIC50 in experiment [1] is 5.34; in [2], 5.41; in experiment [3] it was 5.10.

As to `COc1cc2c(N3CCN(C(=S)SCc4ccco4)CC3)ncnc2cc1OCCCN1CCCCC1`, the values for the pIC50 in experiment [1], in [2] and in [3] were 5.18, 5.14 and 5.14, respectively.

`COc1cc2c(N3CCN(C(=S)SCc4ccccc4)CC3)ncnc2cc1OCCCN1CCCCC1`: the pIC50 is 4.80 in [1], 4.55 in experiment [2] and 4.54 in experiment [3].

With `O=c1[nH]cc(F)c(=O)[nH]1` [FLUOROURACIL], the Activity came to 28.47% in [4], 62.28% in [5] and 8.29% in [6].

For the compound `CCCSC(=S)N1CCN(c2ncnc3cc(OCCCN4CCCCC4)c(OC)cc23)CC1`, the pIC50 in [1] was 5.09; in experiment [2] it was 4.98; in [3], 5.06.

Regarding `COc1ccc(CSC(=S)N2CCN(c3ncnc4cc(OCCCN5CCCCC5)c(OC)cc34)CC2)cc1`, the pIC50 was 5.37 in experiment [1], 5.38 in experiment [2] and 5.31 in [3].

On to `COc1cc2c(N3CCN(C(=S)SC)CC3)ncnc2cc1OCCCN1CCCCC1`, for which the pIC50 in [1] is 4.48; in experiment [2] it was 4.56; in experiment [3], 4.61.

Turning to `COc1cc2c(N3CCN(C(=S)SCc4ccc(Br)cc4)CC3)ncnc2cc1OCCCN1CCCCC1`, the results for the pIC50 in experiment [1], in experiment [2] and in experiment [3] were 5.37, 5.41 and 5.34, respectively.

For the compound `COc1cc2c(N3CCN(C(=S)SCC4CCCCC4)CC3)ncnc2cc1OCCCN1CCCCC1`, the Activity result was “Dose-dependent effect” in experiment [7]; 44.47% in experiment [4]; 50.65% in experiment [8]; 55.8% in experiment [9]; 26.82% in experiment [5]; 23.67% in [10]. For the same compound, the Activity was 27.37% in experiment [11]; 28.74% in experiment [6]; 24.97% in experiment [12]; 14.4% in experiment [13]; “Dose-dependent effect” in experiment [14]. Also, the values for the pIC50 in experiment [1], in experiment [2] and in experiment [3] were 5.39, 5.40 and 5.34, respectively.

In the case of `COc1cc2c(N3CCN(C(=S)SCc4ccsc4)CC3)ncnc2cc1OCCCN1CCCCC1`, the results for the pIC50 in experiment [1], in [2] and in experiment [3] were 5.32, 5.29 and 5.25, respectively.

As to `COc1cc2c(N3CCN(C(=S)SCc4ccc(C#N)cc4)CC3)ncnc2cc1OCCCN1CCCCC1`, the pIC50 in experiment [1] was 5.02; in [2], 5.00; in experiment [3], 5.06.

For `CCSC(=S)N1CCN(c2ncnc3cc(OCCCN4CCCCC4)c(OC)cc23)CC1`, the pIC50 in experiment [1] is 4.74; in [2], 4.78; in experiment [3], 4.99.

With `COc1cc2c(N3CCN(C(=S)SCC4CCOCC4)CC3)ncnc2cc1OCCCN1CCCCC1`, the pIC50 in experiment [1] is 4.72; in [2] it was 4.74; in [3], 4.82.

For `COc1cc2c(N3CCN(C(=S)SCc4ccc(F)cc4F)CC3)ncnc2cc1OCCCN1CCCCC1`, the pIC50 in experiment [1] was 5.26; in [2] it was 5.33; in experiment [3] it was 5.33.

As for `COc1cc2c(N3CCN(C(=S)SCC4OCCO4)CC3)ncnc2cc1OCCCN1CCCCC1`, the results for the pIC50 in experiment [1], in experiment [2] and in experiment [3] were 4.61, 4.53 and 4.62, respectively.

With `COc1cc2c(N3CCN(C(=S)SCc4ccc(F)cc4)CC3)ncnc2cc1OCCCN1CCCCC1`, the figures for the pIC50 in [1], in [2] and in [3] were 5.37, 5.38 and 5.35, respectively.

With `COc1cc2c(N3CCN(C(=S)SCC4CCCO4)CC3)ncnc2cc1OCCCN1CCCCC1` (centres undefined), the pIC50 was 4.64 in experiment [1], 4.64 in [2] and 4.72 in experiment [3].

`COc1cc2c(N3CCN(C(=S)SCc4ccccn4)CC3)ncnc2cc1OCCCN1CCCCC1`: the pIC50 in experiment [1] was 4.54; in experiment [2] it was 4.68; in experiment [3], 4.69.

Regarding `COc1cc2c(N3CCN(C(=S)SCc4ccc(C)cc4)CC3)ncnc2cc1OCCCN1CCCCC1`, the pIC50 was 5.35 in experiment [1], 5.43 in experiment [2] and 5.26 in [3].

Consider `COc1cc2c(N3CCN(C(=S)SCc4ccc(F)c(F)c4)CC3)ncnc2cc1OCCCN1CCCCC1`, for which the pIC50 is 5.31 in [1], 5.51 in experiment [2] and 5.22 in [3].

As for `COc1cc2c(N3CCN(C(=S)SCc4ccncc4)CC3)ncnc2cc1OCCCN1CCCCC1`, the pIC50 in experiment [1], in experiment [2] and in [3] was below 4.30 in each case.

Regarding `COc1cc2c(N3CCN(C(=S)SCc4ccc([N+](=O)[O-])cc4)CC3)ncnc2cc1OCCCN1CCCCC1`, the pIC50 was 5.27 in [1], 5.16 in experiment [2] and 5.25 in [3].

Consider `COc1cc2c(N3CCN(C(=S)SCc4ccc(C(=O)O)cc4)CC3)ncnc2cc1OCCCN1CCCCC1`, for which the pIC50 in experiment [1], in [2] and in experiment [3] was below 4.30 in each case.

`CCN(CC)CCNC(=O)c1c(C)[nH]c(/C=C2\C(=O)Nc3ccc(F)cc32)c1C` [SUNITINIB]: the Activity entry in [7] is “Dose-dependent effect”; in [15], 50.07%; in [16], 33.36%; in experiment [17], 14.16%.

As to `COc1cc2c(N3CCN(C(=S)SC(C)C)CC3)ncnc2cc1OCCCN1CCCCC1`, the pIC50 is 4.95 in experiment [1], 5.08 in [2] and 4.98 in [3].

With `COc1cc2c(N3CCN(C(=S)SCc4cccnc4)CC3)ncnc2cc1OCCCN1CCCCC1`, the values for the pIC50 in [1], in experiment [2] and in [3] were 4.71, 4.65 and 4.65, respectively.

Regarding `COc1cc2c(N3CCN(C(=O)Nc4ccc(OC(C)C)cc4)CC3)ncnc2cc1OCCCN1CCCCC1` [TANDUTINIB], the pIC50 was 4.83 in experiment [1], 4.83 in [2] and 4.74 in experiment [3].

On to `COc1cc2c(N3CCN(C(=S)SCc4ccc(Cl)cc4)CC3)ncnc2cc1OCCCN1CCCCC1`, for which the pIC50 is 5.33 in experiment [1], 5.40 in [2] and 5.09 in experiment [3].

As for `COc1cc2c(N3CCN(C(=S)SCc4c(F)c(F)c(F)c(F)c4F)CC3)ncnc2cc1OCCCN1CCCCC1`, the pIC50 was 5.34 in [1], 5.38 in experiment [2] and 5.35 in experiment [3].
